# Laboratory results as given in the RNAGym collection of RNA variant scans (doi:10.1126/science.aae0568).
# Variants at the floor of the assay were thinned out.
# B1: tRNA (parent)
# chain: GUUCCGUUGGCGUAAUGGUAACGCGUCUCCCUCCUAAGGAGAAGACUGCGGGUUCGAGUCCCGUACGGAACG
# Variants of: B1
# Assay: yeast fitness relative to wild type (ratio to wild type); higher = fitter; tRNA-Arg(CCU), competitive growth, 37 C, YPD
# Method in brief: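 Variants of the tRNA-Arg(CCU) gene, chemically synthesised with a 3% per-site mutation rate at 69 sites, were placed at the native genomic locus in Saccharomyces cerevisiae. The pooled strains were competed in YPD at 37°C for 24 hours in six parallel replicates. Gene amplicons from the start population and from each end population were read by 100-nucleotide paired-end sequencing. Darwinian fitness relative to wild type came from changes in genotype frequencies; genotypes needed ≥ 100 starting reads, and estimates < 0.5 were set to 0.5.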
row,Variant,yeast fitness
1,U3C C24U C62U,0.725
2,U3C G12A A20C G23C G56C A65C G68A,≤ 0.5
3,U3C C31U U59G,0.579
4,U3C C31U A70G,0.812
5,U3C G44C,0.908
6,U3C G44A,0.993
7,U3C G6A A14G G18C C30U C31U G48A C55G,≤ 0.5
8,U3C C27A C31G,0.604
9,U3C G12A C30U G44A C61U,≤ 0.5
10,U3C A45C,0.856
11,U3C A45U,0.999
12,U3C C4U A70U,0.841
13,U3C G6C A14U G25A G38A U47A C60G A70G,0.51
14,U3C C11A A21G U28C U32G,≤ 0.5
15,U3C C27G C33U A43U,≤ 0.5
16,U3C G9A C11U,0.808
17,U3C G17A C60A C66U,≤ 0.5
18,U3C G9C C11U C30G A43C C55U,≤ 0.5
19,U3C C30G A43C G48A,≤ 0.5
20,U3C C30G C62A,≤ 0.5
21,U3C G10A U13C G58C,≤ 0.5
22,U3C C5G G38A A65G C66G,≤ 0.5
23,U3C C4G C22G C33U A36C A40U,≤ 0.5
24,U3C C62U G67A,0.587

row,Variant,yeast fitness
1,U3C A40C A45G C46A,≤ 0.5
2,U3C G9A C30A G67U,≤ 0.5
3,U3C C24U C55G A70U,≤ 0.5
4,U3C G18A U53A U54G A70G,≤ 0.5
5,U3C C31G U32C G38C C46G G48C G68C,≤ 0.5
6,U3C C49A G51C,0.694
7,U3C C4A A36U A43U,≤ 0.5
8,U3C G25A,0.968
9,U3C C31G G67U,≤ 0.5
10,U3C C27G C33G A42G A45G,≤ 0.5
11,U3C G51C C66U,≤ 0.5
12,U3C C60A C66U,0.651
13,U3C C5U A37G A43C C62U,≤ 0.5
14,U3C C62G,0.853
15,U3C C11A C31A A42G G68C,≤ 0.5
16,U3C C22G A69U,0.667
17,U3C C31U G63A,0.771
18,U3C C4U C5G U16C C24G A42C G58A,≤ 0.5
19,U3C C27G C33G G51C C60U C61U,≤ 0.5
20,U3C C5G C61U,≤ 0.5
21,U3C C34A,0.665
22,U3C C34U,0.789
23,U3C G9C C11U C30G C55A A69C,≤ 0.5
24,U3C C4G,0.891

row,Variant,yeast fitness
1,U3C G38A C61U,0.564
2,U3C A42U C61G,0.66
3,U3C C24G C33G C66U,≤ 0.5
4,U3C A57G A70U,0.564
5,U3C A42U,0.9
6,U3C A42C,0.85
7,U3C A42G,0.883
8,U3C C22A A45C C62G A65U,0.64
9,U3C C22G C61U A65U,0.596
10,U3C A40G C46A U53C,0.663
11,U3C C4U C24U C62U A69U,0.638
12,U3C C5A C55A C60A,≤ 0.5
13,U3C C4U A43U G58A,≤ 0.5
14,U3C C5G C34U,≤ 0.5
15,U3C C62U U64A,≤ 0.5
16,U3C G12C A20G A43G C61U,≤ 0.5
17,U3C C5A C11G A20U G25C U32A,≤ 0.5
18,U3C C4U A69U A70U,≤ 0.5
19,U3C G9A A14G C66U,≤ 0.5
20,U3C C11A U19G C24A A40C A45U,≤ 0.5
21,U3C G9A A15U C30A C34A A42G,≤ 0.5
22,U3C G12C A37U G51A C62U G63A,≤ 0.5
23,U3C C61U,0.847
24,U3C C61G,0.604

row,Variant,yeast fitness
1,U3C C11A C31A G68C,0.582
2,U3C G18C C31G U59A G67A,≤ 0.5
3,U3C C5G C30G A36C,≤ 0.5
4,U3C C22G C31U U53C,≤ 0.5
5,U3C C30G A43C G67C,≤ 0.5
6,U3C C30U C33G,≤ 0.5
7,U3C C30U C46A U54A A57G,≤ 0.5
8,U3C G17A C29U C33U C60G,≤ 0.5
9,U3C C29U C60G,0.568
10,U3C C11U C31U,0.782
11,U3C C5G A21U A42C A70G,0.542
12,U3C G9C C11U C30G A43C,0.519
13,U3C C46A G58C,1.04
14,U3C G23C C27G C61G,0.539
15,U3C C34G A65G,0.757
16,U3C G9A G17A,0.798
17,U3C C24U C55G,≤ 0.5
18,U3C C31U G67C,0.797
19,U3C G9A A57G A65U,≤ 0.5
20,U3C C30G G52A A70U,0.641
21,U3C C29G C46U C49U U59G A65U G68A,≤ 0.5
22,U3C G9C C11U C30G A43C U64C,≤ 0.5
23,U3C C5A C11G A20U G25C G56A G58A G67C,≤ 0.5
24,U3C C5U C22U A40U A43U,≤ 0.5

row,Variant,yeast fitness
1,U3C C33G C60A C66G,≤ 0.5
2,U3C G10A,0.718
3,U3C G41A,0.879
4,U3C G41C,0.824
5,U3C C34A G44A G52A C55U A70G,≤ 0.5
6,U3C C11U C46U,1.1
7,U3C C11A,0.65
8,U3C C11G,0.608
9,U3C C22U C31U,0.691
10,U3C C60A,0.619
11,U3C C4U A57G,0.677
12,U3C G12A U28C A37C A45U G48C,≤ 0.5
13,U3C C11U A14C A21U A36C G58C,0.562
14,U3C C30G,0.677
15,U3C C31G,0.86
16,U3C C31U,0.891
17,U3C G6A C30U G39A A45G C46U C49G,≤ 0.5
18,U3C C31G A57G,0.589
19,U3C C4U C55U,0.699
20,U3C G18A U32G A43C G51A,0.626
21,U3C C24G A43C G48A G58A G68C,≤ 0.5
22,U3C C31U U47C,0.864
23,U3C C4G A20G A43G,≤ 0.5
24,U3C C5A A15U A20G,≤ 0.5

row,Variant,yeast fitness
1,U3C G17C C29G C49G,0.885
2,U3C G10C C11G C24G,≤ 0.5
3,U3C C29G G38A A43G G50A,≤ 0.5
4,U3C C24G C61U,0.528
5,U3C G48C G67C,≤ 0.5
6,U3C C22A A70C,0.607
7,U3C C30A A69U,0.745
8,U3C C49U,0.891
9,U3C C60G G67C,≤ 0.5
10,U3C A42U A45U U64C,0.885
11,U3C G48A U54A,0.534
12,U3C C11A C31A,0.556
13,U3C G23A C34U A40U A42U U64A,≤ 0.5
14,U3C C24A C55A,≤ 0.5
15,U3C G50C,0.714
16,U3C G10A C22A C24G U54C,≤ 0.5
17,U3C C11A U32G G39A C61A C62A,≤ 0.5
18,U3C G10A U54C G56C G58A,0.553
19,U3C C55G G68C,≤ 0.5
20,U3C C31U G52C,0.591
21,U3C C31G G51C,0.55
22,U3C C31U C66U,0.898
23,U3C C27U G58C A69C,0.793
24,U3C C4U C24G C49U C60U C61A,≤ 0.5

row,Variant,yeast fitness
1,U3C C27G C49A A70G,0.593
2,U3C A40U G58A,1.02
3,U3C G10C C22U C55G,≤ 0.5
4,U3C C46U A69U,0.789
5,U3C C22A C33A,≤ 0.5
6,U3C C46G A69U,0.807
7,U3C C46U U54A,≤ 0.5
8,U3C A57G A69U,0.599
9,U3C C5G,0.761
10,U3C C46U U64C,0.802
11,U3C C5G A15C C27G A69U,≤ 0.5
12,U3C G9A A69C,0.905
13,U3C A43U G44C U64C,0.567
14,U3C C5U A37U C49U U53C,0.597
15,U3C A57U,0.713
16,U3C C31U C49U,0.919
17,U3C G38C A57U A70G,0.622
18,U3C A43U A45G,0.567
19,U3C G12A C29G C34U A36C G56C,≤ 0.5
20,U3C C5G G17A A40C U59C,≤ 0.5
21,U3C C27U A69U,0.806
22,U3C C30A C61U,0.678
23,U3C G9A G50A,0.838
